Source: ChEMBL document CHEMBL1649465, “In vitro activity of ceftaroline alone and in combination against clinical isolates of resistant gram-negative pathogens, including beta-lactamase-producing Enterobacteriaceae and Pseudomonas aeruginosa” (2009)
In brackets after ≈: the same amount, converted by molar mass. Activity calls are given as the source filed them. No cut-off for these calls is given here.

Tests used:
[1] = tested on: Pseudomonas aeruginosa; assay: Bactericidal activity against Pseudomonas aeruginosa isolate 956 at 1/4 times MIC after 24 hrs by time kill analysis; type: functional, organism-based
Summary of the method: (§1)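 Duplicate 24-h time-kill of the drug combination, each agent at one-fourth its MIC. […] Counts were taken by spiral plating after dilution in cold saline.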

[2] = tested on: Enterobacter cloacae; assay: Antimicrobial activity against […] Enterobacter cloacae by broth microdilution method; type: functional
[3] = tested on: Escherichia coli; assay: Antimicrobial activity against Escherichia coli isolate 5411 by broth microdilution method; type: functional
[4] = tested on: Klebsiella pneumoniae; assay: Antimicrobial activity against Klebsiella pneumoniae isolate 5427 by broth microdilution method; type: functional
[5] = tested on: Pseudomonas aeruginosa; assay: Antimicrobial activity against Pseudomonas aeruginosa by broth microdilution method; type: functional
[6] = tested on: Enterobacter cloacae; assay: Antimicrobial activity against Enterobacter cloacae isolate 5420 by broth microdilution method; type: functional
[7] = tested on: Pseudomonas aeruginosa; assay: Antimicrobial activity against Pseudomonas aeruginosa isolate 956 by broth microdilution method; type: functional
[8] = tested on: Klebsiella pneumoniae; assay: Bactericidal activity against Klebsiella pneumoniae isolate 5427 at 1/4 times MIC after 24 hrs by time kill analysis; type: functional, organism-based
Summary of the method: (§2)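 Duplicate time-kill assays in 2-ml cultures of Mg/Ca-supplemented Mueller-Hinton broth. […] Samples taken at 0, 1, 2, 4, 8 and 24 h, serially diluted in cold 0.9% NaCl and spiral-plated for colony counts. Detection limit 2 log10 CFU/ml. Reported as decrease in log10 CFU/ml (mean ± SD).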

[9] = tested on: Klebsiella pneumoniae; assay: Antimicrobial activity against Klebsiella pneumoniae isolate 5436 by broth microdilution method; type: functional
[10] = tested on: Escherichia coli; assay: Antimicrobial activity against Escherichia coli isolate 5401 by broth microdilution method; type: functional
[11] = tested on: Pseudomonas aeruginosa; assay: Bactericidal activity against Pseudomonas aeruginosa isolate 796 at 1/4 times MIC after 24 hrs by time kill analysis; type: functional, organism-based; summary of the method: as §1
[12] = tested on: Pseudomonas aeruginosa; assay: Bactericidal activity against Pseudomonas aeruginosa isolate 1019 at 1/4 times MIC after 24 hrs by time kill analysis; type: functional, organism-based; summary of the method: as §1
[13] = tested on: Pseudomonas aeruginosa; assay: Antimicrobial activity against Pseudomonas aeruginosa isolate 796 by broth microdilution method; type: functional
[14] = tested on: Pseudomonas aeruginosa; assay: Antimicrobial activity against Pseudomonas aeruginosa isolate 1019 by broth microdilution method; type: functional
[15] = tested on: Klebsiella pneumoniae; assay: Bactericidal activity against Klebsiella pneumoniae isolate 5436 at 1/4 times MIC after 24 hrs by time kill analysis; type: functional, organism-based; summary of the method: as §1
[16] = tested on: Pseudomonas aeruginosa; assay: Antimicrobial activity against Pseudomonas aeruginosa isolate 1037 by broth microdilution method; type: functional
[17] = tested on: Klebsiella pneumoniae; assay: Antimicrobial activity against ESBL-producing Klebsiella pneumoniae by broth microdilution method; type: functional
[18] = tested on: Escherichia coli; assay: Bactericidal activity against Escherichia coli isolate 5401 at 1/4 times MIC after 24 hrs by time kill analysis; type: functional, organism-based; summary of the method: as §2
[19] = tested on: Pseudomonas aeruginosa; assay: Bactericidal activity against Pseudomonas aeruginosa isolate 1037 at 1/4 times MIC after 24 hrs by time kill analysis; type: functional, organism-based; summary of the method: as §1
[20] = tested on: Enterobacter cloacae; assay: Antimicrobial activity against Enterobacter cloacae isolate 4073 by broth microdilution method; type: functional
[21] = tested on: Escherichia coli; assay: Antimicrobial activity against ESBL-producing Escherichia coli by broth microdilution method; type: functional
[22] = tested on: Escherichia coli; assay: Bactericidal activity against Escherichia coli isolate 5411 at 1/4 times MIC after 24 hrs by time kill analysis; type: functional, organism-based; summary of the method: as §2

`C[C@@H](O)[C@H]1C(=O)N2C(C(=O)O)=C(S[C@@H]3CN[C@H](C(=O)N(C)C)C3)[C@H](C)[C@H]12` [MEROPENEM] was tested, and the inhibition [1] was “inactive”, the MBC [2] was 0.03 µg/mL (≈ 0.0782 µM) and the MIC [2] was 0.03 µg/mL (≈ 0.0782 µM). It also gave an MBC [3] of 0.06 µg/mL (≈ 0.156 µM), an MIC [3] of 0.06 µg/mL (≈ 0.156 µM) and an MBC [4] of 16 µg/mL (≈ 41.7 µM). For the same compound, the MIC [4] was 4 µg/mL (≈ 10.4 µM), the MBC [5] was 0.125 µg/mL (≈ 0.326 µM) and the MIC [5] was 0.125 µg/mL (≈ 0.326 µM). The MBC [6] was 0.125 µg/mL (≈ 0.326 µM), the MIC [6] was 0.125 µg/mL (≈ 0.326 µM) and the MBC [7] was 2 µg/mL (≈ 5.22 µM). The MIC [7] was 0.25 µg/mL (≈ 0.652 µM), the inhibition [8] was “inactive” and the MBC [9] was 0.06 µg/mL (≈ 0.156 µM). For the same compound, the MIC [9] was 0.06 µg/mL (≈ 0.156 µM), the MBC [10] was 0.06 µg/mL (≈ 0.156 µM) and the MIC [10] was 0.06 µg/mL (≈ 0.156 µM). For the same compound, the inhibition [11] was “inactive”, the inhibition [12] was “inactive” and the MBC [13] was 2 µg/mL (≈ 5.22 µM). The MIC [13] was 1 µg/mL (≈ 2.61 µM), the MBC [14] was 2 µg/mL (≈ 5.22 µM) and the MIC [14] was 1 µg/mL (≈ 2.61 µM). The inhibition [15] was “inactive”, the MBC [16] was 1 µg/mL (≈ 2.61 µM) and the MIC [16] was 0.5 µg/mL (≈ 1.3 µM). The MBC [17] was 0.06 µg/mL (≈ 0.156 µM), the MIC [17] was 0.03 µg/mL (≈ 0.0782 µM) and the inhibition [18] was “inactive”. The inhibition [19] was “inactive”, the MBC [20] was 0.5 µg/mL (≈ 1.3 µM) and the MIC [20] was 0.25 µg/mL (≈ 0.652 µM). The MBC [21] was 0.06 µg/mL (≈ 0.156 µM), the MIC [21] was 0.03 µg/mL (≈ 0.0782 µM) and the inhibition [22] was “inactive”.
In the case of `CN(C)c1cc(NC(=O)CNC(C)(C)C)c(O)c2c1C[C@H]1C[C@H]3[C@H](N(C)C)C(O)=C(C(N)=O)C(=O)[C@@]3(O)C(O)=C1C2=O` [TIGECYCLINE], the inhibition [1] is reported as “inactive”, the MBC [2] is reported as 0.5 µg/mL (≈ 0.854 µM) and the MIC [2] is reported as 0.25 µg/mL (≈ 0.427 µM). For the same compound, the MBC [3] was 0.5 µg/mL (≈ 0.854 µM), the MIC [3] was 0.125 µg/mL (≈ 0.213 µM) and the MBC [4] was 2 µg/mL (≈ 3.41 µM). The MIC [4] was 0.5 µg/mL (≈ 0.854 µM), the MBC [5] was 8 µg/mL (≈ 13.7 µM) and the MIC [5] was 2 µg/mL (≈ 3.41 µM). The MBC [6] was 2 µg/mL (≈ 3.41 µM), the MIC [6] was 0.5 µg/mL (≈ 0.854 µM) and the MBC [7] was 128 µg/mL (≈ 219 µM). For the same compound, the MIC [7] was 16 µg/mL (≈ 27.3 µM), the inhibition [8] was “inactive” and the MBC [9] was 1 µg/mL (≈ 1.71 µM). The MIC [9] was 0.125 µg/mL (≈ 0.213 µM), the MBC [10] was 1 µg/mL (≈ 1.71 µM) and the MIC [10] was 0.5 µg/mL (≈ 0.854 µM). For the same compound, the inhibition [11] was “inactive”, the inhibition [12] was “inactive” and the MBC [13] was 32 µg/mL (≈ 54.6 µM). For the same compound, the MIC [13] was 32 µg/mL (≈ 54.6 µM), the MBC [14] was 8 µg/mL (≈ 13.7 µM) and the MIC [14] was 2 µg/mL (≈ 3.41 µM). For the same compound, the inhibition [15] was “inactive”, the MBC [16] was 32 µg/mL (≈ 54.6 µM) and the MIC [16] was 8 µg/mL (≈ 13.7 µM). For the same compound, the MBC [17] was 0.5 µg/mL (≈ 0.854 µM), the MIC [17] was 0.125 µg/mL (≈ 0.213 µM) and the inhibition [18] was “inactive”. The inhibition [19] was “inactive”, the MBC [20] was 2 µg/mL (≈ 3.41 µM) and the MIC [20] was 0.5 µg/mL (≈ 0.854 µM). The MBC [21] was 0.06 µg/mL (≈ 0.102 µM), the MIC [21] was 0.06 µg/mL (≈ 0.102 µM) and the inhibition [22] was “inactive”.
For `C[C@H]1COc2c(N3CCN(C)CC3)c(F)cc3c(=O)c(C(=O)O)cn1c23.C[C@H]1COc2c(N3CCN(C)CC3)c(F)cc3c(=O)c(C(=O)O)cn1c23.O` [LEVOFLOXACIN], the inhibition [1] was “inactive”, the MBC [2] was 0.03 µg/mL and the MIC [2] was 0.03 µg/mL. The MBC [3] was 16 µg/mL, the MIC [3] was 8 µg/mL and the MBC [4] was 2 µg/mL. It also gave an MIC [4] of 0.25 µg/mL, an MBC [5] of 0.5 µg/mL and an MIC [5] of 0.25 µg/mL. For the same compound, the MBC [6] was 0.06 µg/mL, the MIC [6] was 0.06 µg/mL and the MBC [7] was 1 µg/mL. For the same compound, the MIC [7] was 0.5 µg/mL, the inhibition [8] was “inactive” and the MBC [9] was 4 µg/mL. It also gave an MIC [9] of 4 µg/mL, an MBC [10] of 32 µg/mL and an MIC [10] of 32 µg/mL. For the same compound, the inhibition [11] was “inactive”, the inhibition [12] was “inactive” and the MBC [13] was 2 µg/mL. For the same compound, the MBC [14] was 1 µg/mL, the MIC [14] was 0.5 µg/mL and the inhibition [15] was “inactive”. It also gave an MBC [16] of 0.5 µg/mL, an MIC [16] of 0.25 µg/mL and an MBC [17] of over 0.25 µg/mL. For the same compound, the MIC [17] was over 0.25 µg/mL, the inhibition [18] was “inactive” and the inhibition [19] was “inactive”. It also gave an MBC [20] of 0.06 µg/mL, an MIC [20] of 0.06 µg/mL and an MBC [21] of 0.06 µg/mL. The inhibition [22] was “inactive”.
